From article PMC7115694 (European Journal of Medicinal Chemistry, 2010)

How the values were obtained:
Type in all cases: cell-based
[1] = tested on: Vesicular stomatitis virus; test: microbe, parasite or virus in culture; conditions: HEL, read-out: EC50 Vesicular stomatitis virus
[2] = tested on: Vaccinia virus; test: microbe, parasite or virus in culture; conditions: Orthopoxvirus vaccinia, HEL, read-out: EC50 Vaccinia virus
[3] = tested on: HEL cells; test: Cytotoxicity in uninfected cell cultures; conditions: microscopically detectable alteration of cell morphology
Outline: (§1)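 Uninfected cell cultures are exposed to serial dilutions of test compound in parallel with the virus cytopathicity assays. Cells are examined microscopically. Minimum cytotoxic concentration is the lowest concentration causing a microscopically detectable alteration of normal cell morphology.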

[4] = tested on: Herpes simplex virus-2 (G); test: microbe, parasite or virus in culture; conditions: Human alphaherpesvirus 2, HEL, read-out: EC50 Herpes simplex virus-2 (G)
[5] = tested on: Herpes simplex virus-1 (KOS); test: microbe, parasite or virus in culture; conditions: Human alphaherpesvirus 1, HEL, read-out: EC50 Herpes simplex virus-1 (KOS)
[6] = tested on: Aspergillus niger; test: MIC by tube dilution method; conditions: observed, A. niger, 25 °C 7 d
[7] = tested on: C. albicans and A. niger; test: Average antifungal activity; conditions: average antifungal activity (pMICca + pMICan)/2
[8] = tested on: Escherichia coli; test: MIC by tube dilution method; conditions: observed, E. coli, 37 °C 24 h
Outline: (§2)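 Test compound is diluted in double strength nutrient broth (I.P.) by tube dilution, with ciprofloxacin as reference. Samples incubated at 37 °C for 24 h. MIC is the lowest concentration inhibiting microbial growth, transformed into pMIC for analysis.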

[9] = tested on: Feline Herpes virus; test: organism not typed; conditions: CRFK, read-out: EC50 Feline Corona Virus
[10] = tested on: Candida albicans; test: MIC by tube dilution method; conditions: observed, C. albicans, 37 °C 48 h
[11] = tested on: Staphylococcus aureus; test: MIC by tube dilution method; conditions: observed, S. aureus, 37 °C 24 h
[12] = tested on: S. aureus, B. subtilis and E. coli; test: Average antibacterial activity; conditions: average antibacterial activity (pMICsa + pMICbs + pMICec)/3
[13] = tested on: S. aureus, B. subtilis, E. coli, C. albicans and A. niger; test: Average antimicrobial activity; conditions: mean of five pMIC values
[14] = tested on: Reovirus-1; test: organism not typed; conditions: Vero, read-out: EC50 Reovirus-1
[15] = tested on: Vero cells; test: Cytotoxicity in uninfected cell cultures; conditions: cell morphology
Outline: as §1

[16] = tested on: Sindbis virus; test: microbe, parasite or virus in culture; conditions: Vero, read-out: EC50 Sindbis virus
[17] = tested on: HeLa cells; test: Cytotoxicity in uninfected cell cultures; conditions: cell morphology
Outline: as §1

[18] = tested on: Para-influenza-3 virus; test: organism not typed; conditions: Vero, read-out: EC50 Para-influenza-3 virus
[19] = tested on: Bacillus subtilis; test: MIC by tube dilution method; conditions: observed, B. subtilis, 37 °C 24 h
Outline: as §2

[20] = tested on: S. aureus; test: Minimum bactericidal concentration; conditions: static when MBC 3-fold higher than MIC

## Nc1nc(O)c2ncn(COC(CO)CO)c2n1 [Ganciclovir]
[1]
  EC50: > 100 µM
[2]
  EC50: > 100 µM
[3]
  Minimum cytotoxic concentration: >100 µM
[4]
  EC50: 0.03 µM
[5]
  EC50: 0.03 µM

## Cc1ccc(S(=O)(=O)n2c(-c3ccc(S(=O)(=O)O)cc3)nc3ccccc32)cc1 [Compound 20]
[6]
  pMICan: 1.23
[7]
  pMICaf: 1.39
[8]
  pMICec: 1.54
[9]
  EC50: > 100 µg/mL
[10]
  pMICca: 1.54
[11]
  pMICsa: 1.84
[12]
  pMICab: 1.74
[13]
  pMICam: 1.60
[3]
  Minimum cytotoxic concentration: >100 µg/mL
[14]
  EC50: > 100 µg/mL
[15]
  Minimum cytotoxic concentration: >100 µg/mL
[16]
  EC50: > 100 µg/mL
[17]
  Cytotoxicity Minimum cytotoxic concentration: >100 µg/mL
[18]
  EC50: > 100 µg/mL
[19]
  pMICbs: 1.84

## Cc1ccccc1C(=O)n1c(-c2ccc(S(=O)(=O)O)cc2)nc2ccccc21 [Compound 10]
[6]
  pMICan: 1.20
[7]
  pMICaf: 1.35
[20]
  bacteriostatic/bactericidal action against S. aureus: active bacteriocidal agents
[8]
  pMICec: 2.10
[9]
  EC50: > 100 µg/mL
[10]
  pMICca: 1.50
[11]
  pMICsa: 2.10
[12]
  pMICab: 2.10
[13]
  pMICam: 1.80
[3]
  Minimum cytotoxic concentration: >100 µg/mL
[14]
  EC50: > 100 µg/mL
[15]
  Minimum cytotoxic concentration: >100 µg/mL
[17]
  Cytotoxicity Minimum cytotoxic concentration: >100 µg/mL
[18]
  EC50: > 100 µg/mL
[19]
  pMICbs: 2.10

## O=C(c1cccnc1)n1c(-c2ccc(S(=O)(=O)O)cc2)nc2ccccc21 [Compound 15]
[6]
  pMICan: 1.48
[7]
  pMICaf: 1.62
[8]
  pMICec: 2.39
[9]
  EC50: > 100 µg/mL
[10]
  pMICca: 1.75
[11]
  pMICsa: 2.13
[12]
  pMICab: 2.22
[13]
  pMICam: 1.98
[3]
  Minimum cytotoxic concentration: >100 µg/mL
[14]
  EC50: > 100 µg/mL
[15]
  Minimum cytotoxic concentration: >100 µg/mL
[17]
  Cytotoxicity Minimum cytotoxic concentration: >100 µg/mL
[18]
  EC50: > 100 µg/mL
[19]
  pMICbs: 2.13

## O=C(c1ccc([N+](=O)[O-])cc1)n1c(-c2ccc(S(=O)(=O)O)cc2)nc2ccccc21 [Compound 9, 4-[1-(4-Nitrobenzoyl)-1H-benzoimidazol-2-yl]-benzenesulfonic acid]
[6]
  pMICan: 1.53
[7]
  pMICaf: 1.83
[8]
  pMICec: 2.43
[9]
  EC50: > 100 µg/mL
[10]
  pMICca: 2.13
[11]
  pMICsa: 2.43
[12]
  pMICab: 2.43
[13]
  pMICam: 2.19
[3]
  Minimum cytotoxic concentration: >100 µg/mL
[14]
  EC50: > 100 µg/mL
[15]
  Minimum cytotoxic concentration: >100 µg/mL
[17]
  Cytotoxicity Minimum cytotoxic concentration: >100 µg/mL
[18]
  EC50: > 100 µg/mL
[19]
  pMICbs: 2.43

## O=C(c1cccc(O)c1)n1c(-c2ccc(S(=O)(=O)O)cc2)nc2ccccc21 [Compound 6]
[6]
  pMICan: 1.20
[7]
  pMICaf: 1.35
[8]
  pMICec: 2.40
[9]
  EC50: > 100 µg/mL
[10]
  pMICca: 1.50
[11]
  pMICsa: 2.10
[12]
  pMICab: 2.22
[13]
  pMICam: 1.87
[3]
  Minimum cytotoxic concentration: >100 µg/mL
[14]
  EC50: > 100 µg/mL
[15]
  Minimum cytotoxic concentration: >100 µg/mL
[17]
  Cytotoxicity Minimum cytotoxic concentration: >100 µg/mL
[18]
  EC50: > 100 µg/mL
[19]
  pMICbs: 2.15

## Nc1ccc(C(=O)n2c(-c3ccc(S(=O)(=O)O)cc3)nc3ccccc32)cc1 [Compound 3]
[6]
  pMICan: 1.50
[7]
  pMICaf: 1.35
[8]
  pMICec: 2.10
[9]
  EC50: > 100 µg/mL
[10]
  pMICca: 1.20
[11]
  pMICsa: 2.10
[12]
  pMICab: 2.00
[13]
  pMICam: 1.74
[3]
  Minimum cytotoxic concentration: >100 µg/mL
[14]
  EC50: > 100 µg/mL
[15]
  Minimum cytotoxic concentration: >100 µg/mL
[17]
  Cytotoxicity Minimum cytotoxic concentration: >100 µg/mL
[18]
  EC50: > 100 µg/mL
[19]
  pMICbs: 1.80

## COc1ccc(C(=O)n2c(-c3ccc(S(=O)(=O)O)cc3)nc3ccccc32)cc1 [Compound 8]
[6]
  pMICan: 1.21
[7]
  pMICaf: 1.36
[8]
  pMICec: 2.12
[9]
  EC50: > 100 µg/mL
[10]
  pMICca: 1.51
[11]
  pMICsa: 2.12
[12]
  pMICab: 2.12
[13]
  pMICam: 1.82
[3]
  Minimum cytotoxic concentration: >100 µg/mL
[14]
  EC50: > 100 µg/mL
[15]
  Minimum cytotoxic concentration: >100 µg/mL
[17]
  Cytotoxicity Minimum cytotoxic concentration: >100 µg/mL
[18]
  EC50: > 100 µg/mL
[19]
  pMICbs: 2.12

## O=C(c1ccccc1)n1c(-c2ccc(S(=O)(=O)O)cc2)nc2ccccc21 [Compound 2]
[6]
  pMICan: 1.48
[7]
  pMICaf: 1.63
[8]
  pMICec: 2.12
[9]
  EC50: > 100 µg/mL
[10]
  pMICca: 1.78
[11]
  pMICsa: 2.08
[12]
  pMICab: 2.11
[13]
  pMICam: 1.92
[3]
  Minimum cytotoxic concentration: >100 µg/mL
[14]
  EC50: > 100 µg/mL
[15]
  Minimum cytotoxic concentration: >100 µg/mL
[17]
  Cytotoxicity Minimum cytotoxic concentration: >100 µg/mL
[18]
  EC50: > 100 µg/mL
[19]
  pMICbs: 2.12

## Nc1ccn(C[C@@H](CO)OCP(=O)(O)O)c(=O)n1 [Cidofovir]
[1]
  EC50: > 250 µM
[2]
  EC50: > 250 µM
[4]
  EC50: 0.2 µM
[5]
  EC50: 0.4 µM

## O=C(c1ccccc1O)n1c(-c2ccc(S(=O)(=O)O)cc2)nc2ccccc21 [Compound 16]
[6]
  pMICan: 1.50
[7]
  pMICaf: 1.50
[8]
  pMICec: 2.26
[9]
  EC50: > 100 µg/mL
[10]
  pMICca: 1.50
[11]
  pMICsa: 2.10
[12]
  pMICab: 2.15
[13]
  pMICam: 1.89
[3]
  Minimum cytotoxic concentration: >100 µg/mL
[14]
  EC50: > 100 µg/mL
[15]
  Minimum cytotoxic concentration: >100 µg/mL
[17]
  Cytotoxicity Minimum cytotoxic concentration: >100 µg/mL
[18]
  EC50: > 100 µg/mL
[19]
  pMICbs: 2.10

## CCCCCCCC/C=C/CCCCCCCC(=O)n1c(-c2ccc(S(=O)(=O)O)cc2)nc2ccccc21 [Compound 18, 4-(1-octadec-9-enoyl-1H-benzoimidazol-2-yl)-benzenesulfonic acid]
[6]
  pMICan: 1.63
[7]
  pMICaf: 1.79
[8]
  pMICec: 1.85
[9]
  EC50: > 100 µg/mL
[10]
  pMICca: 1.94
[11]
  pMICsa: 2.24
[12]
  pMICab: 2.11
[13]
  pMICam: 1.98
[3]
  Minimum cytotoxic concentration: >100 µg/mL
[14]
  EC50: > 100 µg/mL
[15]
  Minimum cytotoxic concentration: >100 µg/mL
[17]
  Cytotoxicity Minimum cytotoxic concentration: >100 µg/mL
[18]
  EC50: > 100 µg/mL
[19]
  pMICbs: 2.24

## O=C(c1ccccc1Cl)n1c(-c2ccc(S(=O)(=O)O)cc2)nc2ccccc21 [Compound 4]
[6]
  pMICan: 1.22
[7]
  pMICaf: 1.37
[8]
  pMICec: 2.42
[9]
  EC50: > 100 µg/mL
[10]
  pMICca: 1.52
[11]
  pMICsa: 2.09
[12]
  pMICab: 2.11
[13]
  pMICam: 1.81
[3]
  Minimum cytotoxic concentration: >100 µg/mL
[14]
  EC50: > 100 µg/mL
[15]
  Minimum cytotoxic concentration: >100 µg/mL
[17]
  Cytotoxicity Minimum cytotoxic concentration: >100 µg/mL
[18]
  EC50: > 100 µg/mL
[19]
  pMICbs: 1.82

## NC(=O)c1ncn([C@@H]2O[C@H](CO)[C@@H](O)[C@H]2O)n1 [Ribavirin]
[1]
  EC50: > 250 µM
[2]
  EC50: 10 µM
[3]
  Minimum cytotoxic concentration: >250 µM
[15]
  Minimum cytotoxic concentration: >250 µM
[4]
  EC50: 2 µM
[16]
  EC50: > 250 µM
[17]
  Cytotoxicity Minimum cytotoxic concentration: >250 µM
[18]
  EC50: 95 µM
[5]
  EC50: 1 µM

## O=C(c1ccc(O)cc1O)n1c(-c2ccc(S(=O)(=O)O)cc2)nc2ccccc21 [Compound 7]
[6]
  pMICan: 1.22
[7]
  pMICaf: 1.37
[8]
  pMICec: 2.42
[9]
  EC50: > 100 µg/mL
[10]
  pMICca: 1.52
[11]
  pMICsa: 2.12
[12]
  pMICab: 2.32
[13]
  pMICam: 1.94
[3]
  Minimum cytotoxic concentration: 100 µg/mL
[14]
  EC50: > 100 µg/mL
[15]
  Minimum cytotoxic concentration: >100 µg/mL
[17]
  Cytotoxicity Minimum cytotoxic concentration: >100 µg/mL
[18]
  EC50: > 100 µg/mL
[19]
  pMICbs: 2.42

## O=c1[nH]c(=O)n([C@H]2C[C@H](O)[C@@H](CO)O2)cc1/C=C/Br [Brivudin]
[1]
  EC50: > 250 µM
[2]
  EC50: 112 µM
